# Data as given in PMC3983399 (Journal of Medicinal Chemistry, 2014).
# What was measured:
# [1] = tested on: A549 nonsmall cell lung cancer cell line; assay: CellTiter-Glo viability assay, A549 cells; format: cell-based; settings: Homo sapiens, A549, read-out: Inhibition % @ 100 μM A549
# Outline: (§1)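 Cells plated at 1250/well in serum-free medium (F12 for CHO-K1 and A549, DMEM for M14). Compounds given as 10-point 1:3 dilution series starting at 300 µM before addition, with gefitinib as assay control. Incubated 72 h at 37 °C, 5% CO2. CellTiter-Glo added, 15 min at room temperature, luminescence read. Normalized to media-only (0%) and 1% DMSO-treated cells (100%). Percent inhibition is the mean of three experiments ± SD.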
# M14 melanoma cell line = assay: CellTiter-Glo viability assay, M14 cells; format: cell-based
# Outline: as §1
# HDAC6 = target: T1, HDAC6 (Homo sapiens, UniProt Q9UBN7); assay: HDAC inhibition, HDAC6; format: biochemical; settings: up to 100 μM, data not shown
# T1 sequence (Q9UBN7 1-1215): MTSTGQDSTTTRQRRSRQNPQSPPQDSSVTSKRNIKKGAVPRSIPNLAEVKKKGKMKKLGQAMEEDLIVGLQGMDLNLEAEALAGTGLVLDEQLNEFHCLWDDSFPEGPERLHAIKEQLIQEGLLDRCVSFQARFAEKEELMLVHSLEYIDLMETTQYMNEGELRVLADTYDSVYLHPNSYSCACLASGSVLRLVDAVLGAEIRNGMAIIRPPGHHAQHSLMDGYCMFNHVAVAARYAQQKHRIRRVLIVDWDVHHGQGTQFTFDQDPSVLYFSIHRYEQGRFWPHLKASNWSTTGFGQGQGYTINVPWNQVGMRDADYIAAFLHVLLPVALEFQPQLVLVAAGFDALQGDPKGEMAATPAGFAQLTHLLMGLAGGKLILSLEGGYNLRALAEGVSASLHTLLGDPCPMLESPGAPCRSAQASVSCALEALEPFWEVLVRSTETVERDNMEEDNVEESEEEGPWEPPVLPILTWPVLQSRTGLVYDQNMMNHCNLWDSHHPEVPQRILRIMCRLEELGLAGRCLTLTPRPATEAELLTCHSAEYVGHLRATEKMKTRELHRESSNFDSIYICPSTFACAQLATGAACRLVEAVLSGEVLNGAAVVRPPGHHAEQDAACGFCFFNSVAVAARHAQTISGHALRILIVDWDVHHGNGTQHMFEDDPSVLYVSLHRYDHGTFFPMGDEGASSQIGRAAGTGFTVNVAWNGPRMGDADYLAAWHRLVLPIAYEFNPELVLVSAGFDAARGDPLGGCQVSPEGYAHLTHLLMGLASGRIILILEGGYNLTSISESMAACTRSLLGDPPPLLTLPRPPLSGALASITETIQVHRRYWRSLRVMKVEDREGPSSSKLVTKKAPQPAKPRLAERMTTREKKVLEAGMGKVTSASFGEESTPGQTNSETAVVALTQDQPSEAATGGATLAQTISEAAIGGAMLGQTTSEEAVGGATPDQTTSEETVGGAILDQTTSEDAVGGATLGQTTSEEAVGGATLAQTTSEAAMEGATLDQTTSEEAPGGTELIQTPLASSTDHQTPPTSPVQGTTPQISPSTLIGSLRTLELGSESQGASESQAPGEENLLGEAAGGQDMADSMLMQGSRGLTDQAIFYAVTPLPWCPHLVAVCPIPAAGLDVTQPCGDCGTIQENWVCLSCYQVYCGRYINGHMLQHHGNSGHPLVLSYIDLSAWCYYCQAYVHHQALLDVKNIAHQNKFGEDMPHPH
# M14 cells = assay: ApoTox-Glo triplex assay; format: cell-based; settings: for cytotoxicity response / effect on cell viability (live cell protease): early time point (4 h); for time of caspase activity spike: time points 4, 24, 48, 72 h
# Outline: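 M14 #5 cells, 1250/well in serum-free DMEM, preincubated 4 h at 37 °C, 5% CO2. Compounds (1:3 serial dilutions) incubated 4, 24, 48 and 72 h alongside ionomycin, terfenadine and panobinostat controls. Viability/cytotoxicity reagent (400 µM GF-AFC, 400 µM bis-AAF-R110 in reagent) 30 min at 37 °C; fluorescence Ex400/Em505 (live-cell protease) and Ex485/Em520 (dead-cell protease). Then Caspase-Glo 3/7, 30 min at room temperature, luminescence.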
# HDAC2 = HDAC2 (Homo sapiens, UniProt Q92769); assay: HDAC inhibition, HDAC2; format: biochemical; settings: up to 100 μM, data not shown
# HDAC1 = HDAC1 (Homo sapiens, UniProt Q13547); assay: HDAC inhibition, HDAC1; format: biochemical; settings: up to 100 μM, data not shown
# [2] = tested on: SKMEL-28 melanoma cell line; assay: Hexosaminidase viability assay, SKMEL-28; format: cell-based; settings: Homo sapiens, SK-MEL-28, read-out: IC50 SKMEL-28, text
# Outline: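 Cells in 96-well plates grown overnight, then treated 48 h with compound at 0–50 µM. Wells washed with PBS. Hexosaminidase substrate added for 30 min at 37 °C, followed by developer; absorbance read at 405 nm. Percent viability = (treated absorbance/control absorbance) × 100.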
# [3] = tested on: melanoma cells with mutated Q61LNRAS and wild-type BRAF (M202 and M207); settings: up to 10 μM; cited from earlier work
# HDAC1, sequence (Q13547 whole entry, species assumed): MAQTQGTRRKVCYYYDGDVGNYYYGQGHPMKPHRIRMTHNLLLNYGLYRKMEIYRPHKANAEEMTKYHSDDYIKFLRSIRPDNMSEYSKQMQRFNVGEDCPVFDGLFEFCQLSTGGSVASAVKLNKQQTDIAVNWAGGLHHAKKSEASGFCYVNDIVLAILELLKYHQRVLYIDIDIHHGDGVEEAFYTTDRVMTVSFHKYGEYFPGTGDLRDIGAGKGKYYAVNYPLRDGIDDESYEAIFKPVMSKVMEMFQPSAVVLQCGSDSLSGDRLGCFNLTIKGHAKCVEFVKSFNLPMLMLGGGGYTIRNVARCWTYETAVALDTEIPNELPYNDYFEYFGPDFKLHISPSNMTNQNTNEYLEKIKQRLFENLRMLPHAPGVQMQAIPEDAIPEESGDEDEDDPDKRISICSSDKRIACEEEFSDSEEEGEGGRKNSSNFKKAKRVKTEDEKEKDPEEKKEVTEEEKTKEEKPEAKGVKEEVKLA
# HDAC2, sequence (Q92769 whole entry): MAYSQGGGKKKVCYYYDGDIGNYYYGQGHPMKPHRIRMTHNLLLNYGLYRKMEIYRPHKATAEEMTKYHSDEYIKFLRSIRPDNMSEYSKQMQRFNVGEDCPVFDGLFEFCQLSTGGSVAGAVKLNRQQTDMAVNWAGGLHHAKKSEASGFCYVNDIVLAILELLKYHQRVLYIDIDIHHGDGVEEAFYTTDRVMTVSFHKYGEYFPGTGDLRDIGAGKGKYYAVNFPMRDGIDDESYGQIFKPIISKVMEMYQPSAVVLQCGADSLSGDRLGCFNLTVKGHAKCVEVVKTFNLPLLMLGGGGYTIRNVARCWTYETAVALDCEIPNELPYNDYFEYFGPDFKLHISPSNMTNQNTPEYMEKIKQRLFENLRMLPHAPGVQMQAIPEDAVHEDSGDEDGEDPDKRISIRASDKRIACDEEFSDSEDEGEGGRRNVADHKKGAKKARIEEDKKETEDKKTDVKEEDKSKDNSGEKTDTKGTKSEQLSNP
structure (smiles),measurement,setting,value
CCC[C@@H]1CNC(=O)C(=O)N1C[C@@H]1CCCN1C[C@H](Cc1ccc(O)cc1)N1C[C@@H](Cc2ccc(O)cc2)N(CC(CC)c2ccccc2)C(=O)C1=O (some centres unmarked) [Compound 2],inhibition at 100 µM,[1],0%
same,inhibition at 100 µM,"M14 melanoma cell line; Homo sapiens, M14, read-out: Inhibition % @ 100 μM M14",14 ± 3%
O=C1NC[C@H](Cc2ccccc2)N(C[C@@H]2CCCN2C[C@@H](CC2CCCCC2)N2C[C@H](Cc3ccc(O)cc3)N(CCc3ccccc3)C(=O)C2=O)C1=O [Compound 2155-14],HDAC6 inhibition,HDAC6,lack of HDAC inhibition
same,cytotoxicity response,M14 cells,no markers for apoptosis and cytotoxicity
same,effect on cell viability (live cell protease),M14 cells,no effect on cell viability
same,time of caspase activity spike,M14 cells,24 h
same,HDAC2 inhibition,HDAC2,lack of HDAC inhibition
same,HDAC1 inhibition,HDAC1,lack of HDAC inhibition
same,inhibition of M14 cell viability at highest tested concentration,M14 melanoma cell line; 100 μM,not able to inhibit M14 cell viability fully
CCC[C@H]1CNC(=O)C(=O)N1C[C@@H]1CCCN1C[C@@H](CC1CCCCC1)N1C[C@H](Cc2ccc(O)cc2)N(CCc2ccccc2)C(=O)C1=O [Compound 2155-17],selectivity for M14 over A549 cells,M14 melanoma cell line; ratio of IC50,approximately 5 fold
same,selectivity for M14 over CHO-K1 cells,M14 melanoma cell line; ratio of IC50,more than 10 fold
O=C1NC[C@H](Cc2ccccc2)N(C[C@@H]2CCCN2C[C@H](Cc2ccccc2)N2C[C@H](Cc3ccc(O)cc3)N(CCC34CC5CC(CC(C5)C3)C4)C(=O)C2=O)C1=O [Compound 2155-18],HDAC6 inhibition,HDAC6,lack of HDAC inhibition
same,IC50,[2],890 ± 70 nM
same,HDAC2 inhibition,HDAC2,lack of HDAC inhibition
same,HDAC1 inhibition,HDAC1,lack of HDAC inhibition
same,IC50,"M14 melanoma cell line; Homo sapiens, M14, read-out: IC50 M14, Table 3, mean of three ± SD",890 ± 70 nM
C[C@H](CCC(=O)O)C[C@H](C)C[C@H](C)C(=O)/C=C(\O)[C@H](C)C[C@H](C)C/C=C/[C@@H](C)[C@@H](O)[C@@H](C)[C@@H](O)C[C@@H]1CC[C@@](C)([C@H]2CC[C@@](C)([C@@H](C)O)O2)O1 [ionomycin],cytotoxicity response,M14 cells,strong cytotoxicity response
same,effect on cell viability (live cell protease),M14 cells,dose-dependent loss of viability
same,time of caspase activity spike,M14 cells,did not induce a spike in caspase activity
Cc1[nH]c2ccccc2c1CCNCc1ccc(/C=C/C(=O)NO)cc1 [panobinostat],cytotoxicity response,M14 cells,no effect
same,effect on cell viability (live cell protease),M14 cells,no effect
same,time of caspase activity spike,M14 cells,24 to 48 h
CC(C)(C)c1ccc(C(O)CCCN2CCC(C(O)(c3ccccc3)c3ccccc3)CC2)cc1 (centres unmarked) [terfenadine],cytotoxicity response,M14 cells,cytotoxicity spike
same,effect on cell viability (live cell protease),M14 cells,early loss of cell viability
same,time of caspase activity spike,M14 cells,4 to 24 h
CCCS(=O)(=O)Nc1ccc(F)c(C(=O)c2c[nH]c3ncc(-c4ccc(Cl)cc4)cc23)c1F [vemurafenib],activity against M202 and M207 melanoma cells,[3],inactive
